{"source": "paper PMC11164251", "about": "(International journal of biological macromolecules, 2023)", "key": {"HsTFIIS LW domain [1]": {"molecular_target": "HsTFIIS LW domain (Homo sapiens, UniProt P23193)", "experiment": "ITC of HsLeo1 peptides with the HsTFIIS LW domain", "assay_type": "binding", "settings": "pH 7.4, 25 °C", "how_it_was_run": "(§1)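 Recombinant N-His-tagged LW domain (wild type or point mutant), expressed in E. coli BL21 (DE3) (0.5 mM IPTG, 16 °C, 20 h) and purified by Ni-NTA, gel filtration and ion exchange. ITC: 50 uM protein in cell, 1mM synthetic Leo1 peptides in syringe, 16 × 2 μl injections at 120 s intervals. Buffer: 25 mM Tris, 200 mM NaCl, 1 mM EDTA, 1 % glycerol, pH 7.4, 25 °C. Peptide-into-buffer heat of dilution subtracted.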"}, "HsTFIIS LW domain [2]": {"molecular_target": "HsTFIIS LW domain (Homo sapiens, UniProt P23193, K67A)", "experiment": "ITC of HsLeo1 peptides with the HsTFIIS LW domain", "assay_type": "binding", "settings": "HsTFIIS1–96 LW mutant K67A, pH 7.4, 200 mM NaCl, 25 °C", "how_it_was_run": "as §1"}, "HsTFIIS LW domain [3]": {"molecular_target": "HsTFIIS LW domain (Homo sapiens, UniProt P23193, W73A)", "experiment": "ITC of HsLeo1 peptides with the HsTFIIS LW domain", "assay_type": "binding", "settings": "HsTFIIS1–96 LW mutant W73A, pH 7.4, 200 mM NaCl, 25 °C", "how_it_was_run": "as §1"}, "HsTFIIS LW domain [4]": {"molecular_target": "HsTFIIS LW domain (Homo sapiens, UniProt P23193, L41A)", "experiment": "ITC of HsLeo1 peptides with the HsTFIIS LW domain", "assay_type": "binding", "settings": "HsTFIIS1–96 LW mutant L41A, pH 7.4, 200 mM NaCl, 25 °C", "how_it_was_run": "as §1"}, "HsTFIIS LW domain [5]": {"molecular_target": "HsTFIIS LW domain (Homo sapiens, UniProt P23193, I70A)", "experiment": "ITC of HsLeo1 peptides with the HsTFIIS LW domain", "assay_type": "binding", "settings": "HsTFIIS1–96 LW mutant I70A, pH 7.4, 200 mM NaCl, 25 °C", "how_it_was_run": "as §1"}, "HsTFIIS LW domain [6]": {"molecular_target": "HsTFIIS LW domain", "experiment": "ITC of HsLeo1 peptides with the HsTFIIS LW domain", "assay_type": "binding, Homo sapiens", "settings": "HsTFIIS LW domain mutant printed as W339A", "how_it_was_run": "as §1"}, "ScTFIIS LW domain [7]": {"molecular_target": "ScTFIIS LW domain (Saccharomyces cerevisiae, UniProt P07273)", "assay_type": "binding"}, "ScTFIIS LW domain [8]": {"molecular_target": "ScTFIIS LW domain (Saccharomyces cerevisiae, UniProt P07273, K66A)", "assay_type": "binding", "settings": "ScTFIIS1–81 LW mutant K66A, pH 7.4, 25 °C"}, "ScTFIIS LW domain [9]": {"molecular_target": "ScTFIIS LW domain (Saccharomyces cerevisiae, UniProt P07273, L41A)", "assay_type": "binding", "settings": "ScTFIIS1–81 LW mutant L41A, pH 7.4, 25 °C"}, "ScTFIIS LW domain [10]": {"molecular_target": "ScTFIIS LW domain (Saccharomyces cerevisiae, UniProt P07273, I69A)", "assay_type": "binding", "settings": "ScTFIIS1–81 LW mutant I69A, pH 7.4, 25 °C"}, "ScTFIIS LW domain [11]": {"molecular_target": "ScTFIIS LW domain (Saccharomyces cerevisiae, UniProt P07273, W72A)", "assay_type": "binding", "settings": "ScTFIIS1–81 LW mutant W72A; ITC, pH 7.4, 200 mM NaCl, 25 °C"}, "[12]": {"molecular_target": "TbTFIIS2–2 LW domain (residue 251–359) F340A (T. brucei)", "experiment": "ITC"}, "[13]": {"molecular_target": "TbTFIIS2–2 LW domain (residue 251–359) L336A (T. brucei)", "experiment": "ITC"}, "[14]": {"molecular_target": "HsTFIIS LW domain without the C-terminus (residue 1–78) (H. sapiens, UniProt P23193 1-78)", "experiment": "ITC"}, "[15]": {"molecular_target": "HsTFIIS LW domain (residue 1–96), wild type (H. sapiens, UniProt P23193 1-96)", "experiment": "ITC"}, "[16]": {"molecular_target": "HsTFIIS LW domain (residue 1–96) K67A (H. sapiens, UniProt P23193 1-96, K67A)", "experiment": "ITC"}, "[17]": {"molecular_target": "T1, ScTFIIS LW domain, longer version (residue 1–93) (S. cerevisiae, UniProt P07273 1-93)", "T1 sequence (looked up)": "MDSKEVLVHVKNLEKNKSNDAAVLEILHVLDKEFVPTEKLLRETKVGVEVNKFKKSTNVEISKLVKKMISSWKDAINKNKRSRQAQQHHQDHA", "experiment": "ITC"}, "[18]": {"molecular_target": "T2, ScTFIIS LW domain (residue 1–81), wild type (S. cerevisiae, UniProt P07273 1-81)", "T2 sequence (looked up)": "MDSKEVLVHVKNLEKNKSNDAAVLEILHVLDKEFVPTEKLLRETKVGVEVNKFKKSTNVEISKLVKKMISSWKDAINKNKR", "experiment": "ITC"}, "[19]": {"molecular_target": "T3, ScTFIIS LW domain (residue 1–81) L41A (S. cerevisiae, UniProt P07273 1-81, L41A)", "T3 sequence (looked up)": "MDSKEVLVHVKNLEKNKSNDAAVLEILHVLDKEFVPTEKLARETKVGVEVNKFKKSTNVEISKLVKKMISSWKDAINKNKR", "experiment": "ITC"}, "[20]": {"molecular_target": "T4, ScTFIIS LW domain (residue 1–81) I69A (S. cerevisiae, UniProt P07273 1-81, I69A)", "T4 sequence (looked up)": "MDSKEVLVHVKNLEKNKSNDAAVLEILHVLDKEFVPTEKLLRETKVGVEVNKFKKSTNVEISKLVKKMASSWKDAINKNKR", "experiment": "ITC"}, "[21]": {"molecular_target": "T5, ScTFIIS LW domain (residue 1–81) K66A (S. cerevisiae, UniProt P07273 1-81, K66A)", "T5 sequence (looked up)": "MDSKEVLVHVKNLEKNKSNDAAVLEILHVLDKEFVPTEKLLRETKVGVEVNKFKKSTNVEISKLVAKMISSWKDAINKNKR", "experiment": "ITC"}}, "note": "Read-outs that look alike come from different tables or passages of the source. Peptide text beside a SMILES is read from it."}
{"molecule": "CC(C)C[C@H](NC(=O)[C@H](CCC(=O)O)NC(=O)[C@H](CCCCN)NC(=O)[C@H](CC(N)=O)NC(=O)[C@H](CO)NC(=O)[C@@H]1CCCN1C(=O)[C@@H](N)CCC(N)=O)C(=O)N[C@@H](Cc1ccccc1)C(=O)NCC(=O)N[C@@H](CC(=O)O)C(=O)N[C@@H](CC(=O)O)C(=O)N[C@@H](CO)C(=O)N[C@@H](CCC(=O)O)C(=O)N[C@@H](CC(=O)O)C(=O)N[C@@H](CCC(=O)O)C(=O)NCC(=O)O", "note": "[HsLeo1_55–70] (H-QPSNKELFGDDSEDEG-OH; N-terminus and C-terminus assumed)", "values": [{"measurement": "N (ITC binding stoichiometry)", "setting": "HsTFIIS LW domain [1]; HsTFIIS1–78 LW", "result": 1.00}, {"measurement": "N (ITC binding stoichiometry)", "setting": "HsTFIIS LW domain [1]; wild type HsTFIIS1–96 LW", "result": 0.96}, {"measurement": "Kd", "setting": "HsTFIIS LW domain [2]", "result": "weak binding"}, {"measurement": "Kd", "setting": "HsTFIIS LW domain [3]", "result": "no binding"}, {"measurement": "Kd", "setting": "HsTFIIS LW domain [4]", "result": "no binding"}, {"measurement": "Kd", "setting": "HsTFIIS LW domain [5]", "result": "no binding"}, {"measurement": "binding (ITC), result in words", "setting": "HsTFIIS LW domain [6]", "result": "abolishes the interactions"}]}
{"molecule": "CC(C)C[C@H](NC(=O)[C@H](CCC(=O)O)NC(=O)[C@H](C)NC(=O)[C@H](CC(=O)O)NC(=O)[C@H](CCC(=O)O)NC(=O)[C@@H](N)CCC(=O)O)C(=O)N[C@@H](CC(=O)O)C(=O)N[C@@H](CC(=O)O)C(=O)N[C@@H](CC(C)C)C(=O)N[C@@H](Cc1ccccc1)C(=O)NCC(=O)N[C@@H](CC(=O)O)C(=O)N[C@@H](CC(=O)O)C(=O)N[C@@H](CC(N)=O)C(=O)N[C@@H](CC(=O)O)C(=O)O", "note": "[ScLeo1_54–68] (H-EEDAELDDLFGDDND-OH; N-terminus and C-terminus assumed)", "values": [{"measurement": "N (ITC binding stoichiometry)", "setting": "ScTFIIS LW domain [7]; ScTFIIS LW1–93, pH 7.4, 25 °C", "result": 1.04}, {"measurement": "N (ITC binding stoichiometry)", "setting": "ScTFIIS LW domain [7]; wild type ScTFIIS1–81 LW, pH 7.4, 25 °C", "result": 1.00}, {"measurement": "N (ITC binding stoichiometry)", "setting": "ScTFIIS LW domain [8]", "result": 0.95}, {"measurement": "N (ITC binding stoichiometry)", "setting": "ScTFIIS LW domain [9]", "result": 1.03}, {"measurement": "N (ITC binding stoichiometry)", "setting": "ScTFIIS LW domain [10]", "result": 0.99}, {"measurement": "Kd", "setting": "ScTFIIS LW domain [11]", "result": "weak binding"}]}
{"molecule": "TbLeo1 peptide (residue 71–86) containing the LFG motif", "values": [{"measurement": "Kd", "setting": "[12]", "result": 9.33, "unit": "µM"}, {"measurement": "Kd", "setting": "[13]", "result": 1.11, "unit": "µM"}]}
{"molecule": "ADMEDLFGSDADSEA (peptide, UniProt Q8WVC0 2-16, looked up)", "note": "[HsLeo1 peptide (residue 2–16) containing an LFG motif]", "values": [{"measurement": "stoichiometry N", "setting": "[14]", "result": 1}, {"measurement": "stoichiometry N", "setting": "[15]", "result": 1}, {"measurement": "stoichiometry N", "setting": "[16]", "result": 1}]}
{"molecule": "EEDAELDDLFGDDND (peptide, UniProt P38439 54-68, looked up)", "note": "[ScLeo1 peptide (residue 54–68) containing the LFG motif]", "values": [{"measurement": "Kd", "setting": "[17]", "result": 1.39, "unit": "µM"}, {"measurement": "stoichiometry N", "setting": "[17]", "result": 1.04}, {"measurement": "Kd", "setting": "[18]", "result": 3.3, "unit": "µM"}, {"measurement": "stoichiometry N", "setting": "[18]", "result": 1}, {"measurement": "Kd", "setting": "[19]", "result": 37, "unit": "µM"}, {"measurement": "stoichiometry N", "setting": "[19]", "result": 1.03}, {"measurement": "Kd", "setting": "[20]", "result": 44, "unit": "µM"}, {"measurement": "stoichiometry N", "setting": "[20]", "result": 0.99}, {"measurement": "Kd", "setting": "[21]", "result": 5.1, "unit": "µM"}, {"measurement": "stoichiometry N", "setting": "[21]", "result": 0.95}]}
{"molecule": "QPSNKELFGDDSEDEG (peptide, UniProt Q8WVC0 55-70, looked up)", "note": "[HsLeo1 peptide (residue 55–70) containing an LFG motif]", "values": [{"measurement": "Kd", "setting": "[14]", "result": 57.6, "unit": "µM"}, {"measurement": "stoichiometry N", "setting": "[14]", "result": 1}, {"measurement": "Kd", "setting": "[15]", "result": 44, "unit": "µM"}, {"measurement": "stoichiometry N", "setting": "[15]", "result": 0.96}]}
